# Source: ChEMBL document CHEMBL4513216, “Probing the Open Global Health Chemical Diversity Library for Multistage-Active Starting Points for Next-Generation Antimalarials” (ACS Infect Dis, 2020)
# Test: Toxicity liver stage against HepG2, at 10uM
# Type: cell-based
# Parameters: test concentration 10 uM, cell line HepG2-A16-CD81EGFP
# Conditions: human, HepG2-A16-CD81EGFP cells; read-out: INHIBITION
# How it was run: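 Uninfected HepG2-A16-CD81EGFP cells, 3 × 10^3 per well, 1536-well, plated on prespotted compound at 10 μM final, parasite-free screening media added to match infected plates; puromycin 10 μM positive, DMSO 0.5% negative; run in parallel with 48 h PbLuc assay at 37 °C, 5% CO2; viability by CellTiter-Glo luminescence, normalized to controls.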
row,Compound,cytotoxicity at 10 µM
1,O=C(C1CCCC1)N1CCC(c2ccnc(Nc3cnccn3)n2)C1 (centres undefined),-24.6%
2,COc1nn(C)c2c1CCCN(C(=O)c1cccc3cccnc13)C2,-104%
3,CCc1ncc(C(=O)NCCNc2ccncc2)s1,-9.7%
4,COCCOc1ncccc1C(=O)N1CCCn2ncnc21,-2.98%
5,Cn1ncc2cnn(CC(O)COCc3ccccc3Cl)c2c1=O (centres undefined),3.8%
6,NC(=O)c1cc(C2CCCN(CCOCC3CC3)C2)n[nH]1 (centres undefined),-11.5%
7,COc1ccc2c(c1)CCN(CCC(=O)O)CC2,-9.21%
8,CN(C)C(=O)COC[C@H]1CC[C@@H]2[C@@H](CCN2Cc2ccco2)O1,-160%
9,O=C(c1ccc(Cn2cccc2)cc1)N1CCN(CCO)CC1,-3.69%
10,O=C(NCc1ccco1)[C@H]1CC[C@@H]2[C@@H](CCN2c2ncc(F)cn2)O1,-78.4%
11,O=C(Cn1nc(-c2ccc(F)cc2)oc1=O)Nc1ccccc1,0.967%
12,Cc1ccsc1CN(Cc1nc2c(cnn2C)c(=O)[nH]1)C(C)C,-7.27%
13,CN(C)c1ncnc2c1CCN(S(=O)(=O)c1cccc3nsnc13)C2,4.01%
14,CCc1ccc(C(=O)O)cc1S(=O)(=O)Nc1ccc(F)c(C#N)c1,-10.9%
15,CC1CN(C)CCN1C(=O)c1cnc2onc(CC(C)(C)C)c2c1 (centres undefined),-1.6%
16,CC(C)S(=O)(=O)N1CCCC(c2nccn2Cc2cccnc2)C1 (centres undefined),3.72%
17,O=C(NCCC1=CCCCC1)c1cc(-c2ccc(O)cc2)n[nH]1,38.8%
18,COC[C@]1(O)CCN(Cc2ccc(N(C)C)nc2)CC1(C)C,7.63%
19,c1csc(CN2CCOCC3(CCN(C4CCOCC4)C3)C2)n1 (centres undefined),0.487%
20,CCOC(=O)[C@]12CCCN(Cc3nccs3)C[C@H]1CN(C(C)=O)C2,-2.99%
21,O=C(NCc1nnc2n1CCCC2)N1CCc2sccc2C1,-9.78%
22,COc1ccccc1OC1CN(C(=O)Cc2c(C)nc(N)nc2C)C1,0.866%

row,Compound,cytotoxicity at 10 µM
1,Cc1nn(C)c(C)c1CN1CCCC(c2ccc(C(=O)O)cc2)C1 (centres undefined),-8.82%
2,CC(=O)N1CCN([C@@H]2CCC[C@@H](NC(=O)c3cccnc3)[C@H]2O)CC1,-0.00173%
3,CSc1ccccc1CCC1CCS(=O)(=O)C1 (centres undefined),3.75%
4,O=C(N[C@H]1CCCC[C@@H]1O)c1ccc2nc(-c3ccccc3)[nH]c2c1,0.822%
5,CN1CCN(c2ccc(NC(=O)c3ccoc3)c(C(F)(F)F)c2)CC1,-4.1%
6,CC(C)N(C)S(=O)(=O)c1ccc2c(c1)CCN(C(=O)c1cnccn1)C2,-6.17%
7,CC(=O)N1CCC2(CC1)CC(N1CCOCC1)c1ccc(C)cc12 (centres undefined),-137%
8,Cc1cc(CN2CCN(C(=O)CCCc3nc(C(C)C)no3)CC2)on1,-9.05%
9,COc1ccc(S(=O)(=O)NCCC(O)c2cc(C)oc2C)c(C)c1 (centres undefined),-0.165%
10,CC(C)c1noc(CCC(=O)NCC(c2ccco2)N2CCCC2)n1 (centres undefined),-9.71%
11,O=C1CCCc2nccc(-c3ccccc3)c21,3.15%
12,Cc1cc(-c2cnc(N3CCNC(=O)C3)nc2-c2ccoc2C)on1,-25.5%
13,CC(=O)N1CCN(CCNS(=O)(=O)c2c(F)cccc2F)CC1,-1.14%
14,CCN1CC2(CC1=O)CN(Cc1ccc(C)o1)CCN(C(=O)C(C)C)C2 (centres undefined),2.84%
15,COCCN1CCN(Cc2cccc(OCC(N)=O)c2)CC1C (centres undefined),2.43%
16,CS(=O)(=O)Cc1nc(CNc2c(F)cc(F)cc2F)cs1,-4.73%
17,Cc1ncn(CCNC(=O)Nc2ccc(OC(F)(F)F)cc2)c(=O)c1C,-1.32%
18,O=C(c1ccncc1F)N1CC2CC1(C(=O)N1CCCC1)C2,-2.51%
19,Cc1ccc2cccc(Oc3nc(C)c(C(=O)O)s3)c2n1,6.39%
20,CC(C(=O)NCc1ccco1)N1CCN(Cc2nccn2C)CC1 (centres undefined),7.73%
21,CCN1C(=O)CCCC12CCCN(C(=O)c1ccoc1C)C2 (centres undefined),-11.8%
22,O=C(C1CC=CC1)N1CCCn2nnc(CNc3ncccn3)c2C1,6.97%
